ChEMBL document CHEMBL4706730, “A Set of Highly Sensitive Sirtuin Fluorescence Probes for Screening Small-Molecular Sirtuin Defatty-Acylase Inhibitors” (ACS Med Chem Lett, 2021)
Numbered stars: 1 amine (or outer) side, 2 acyl side, 3 side chain; on linkers, the order of the positions; unused ones are H or OH. Square brackets hold non-standard residues; d marks the D form. Peptide text beside a SMILES is read from it. * marks the point of attachment. X1 = O=C(O)c1cc(NC(=S)*)ccc1-c1c2ccc(=O)cc-2oc2cc(O)ccc12; X2 = CN(CCC(=O)*)c1ccc(/N=N/c2ccc([N+](=O)[O-])cc2)cc1; Achc(trans-4) = O=C([C@H]1CC[C@H](N[*:1])CC1)[*:2]; X3 = CN(C)c1ccc(/N=N/c2ccc(CCC(=O)*)cc2)cc1

Assays:
[1] = molecular target: T1, NAD-dependent protein deacetylase sirtuin-1 (Homo sapiens) (UniProt Q96EB6); experiment: Binding affinity to SIRT1 (unknown origin) assessed as increase in fluorescence intensity at 2.5 uM measured at 5 mins interval for 1 hr in presence of NAD+ by fluorometric method relative to control
T1 sequence (whole entry): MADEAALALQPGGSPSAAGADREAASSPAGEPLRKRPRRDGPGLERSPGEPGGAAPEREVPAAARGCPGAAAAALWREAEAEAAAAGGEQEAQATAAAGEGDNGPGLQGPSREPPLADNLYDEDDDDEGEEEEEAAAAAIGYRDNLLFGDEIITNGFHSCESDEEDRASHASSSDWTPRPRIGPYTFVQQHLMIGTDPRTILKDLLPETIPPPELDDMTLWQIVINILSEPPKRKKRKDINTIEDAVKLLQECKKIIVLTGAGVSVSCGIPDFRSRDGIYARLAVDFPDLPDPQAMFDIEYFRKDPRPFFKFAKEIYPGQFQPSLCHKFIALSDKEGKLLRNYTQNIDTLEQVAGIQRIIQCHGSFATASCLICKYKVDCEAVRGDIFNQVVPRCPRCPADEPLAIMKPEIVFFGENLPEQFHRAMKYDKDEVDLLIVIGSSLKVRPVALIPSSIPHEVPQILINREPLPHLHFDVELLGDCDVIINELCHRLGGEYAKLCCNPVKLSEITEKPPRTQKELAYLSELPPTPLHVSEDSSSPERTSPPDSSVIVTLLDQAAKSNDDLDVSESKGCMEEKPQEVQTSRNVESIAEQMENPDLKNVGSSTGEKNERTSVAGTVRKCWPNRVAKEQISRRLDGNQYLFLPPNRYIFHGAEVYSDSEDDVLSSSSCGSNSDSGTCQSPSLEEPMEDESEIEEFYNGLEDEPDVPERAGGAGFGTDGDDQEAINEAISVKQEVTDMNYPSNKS
Procedure, shortened: (§1)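 Each FITC/quencher FRET peptide probe was incubated with recombinant SIRT1–7 in 96-well half-area plates at 37 °C for 1 h. The fluorescence increase is reported as a fold change, SIRT(+) signal over SIRT(−) signal, after 1 h.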

[2] = molecular target: T2, NAD-dependent protein deacetylase sirtuin-2 (Homo sapiens) (UniProt Q8IXJ6); experiment: Binding affinity to SIRT2 (unknown origin) assessed as increase in fluorescence intensity at 2.5 uM measured at 5 mins interval for 1 hr in presence of NAD+ by fluorometric method relative to control; procedure, shortened: as §1
T2 sequence (whole entry): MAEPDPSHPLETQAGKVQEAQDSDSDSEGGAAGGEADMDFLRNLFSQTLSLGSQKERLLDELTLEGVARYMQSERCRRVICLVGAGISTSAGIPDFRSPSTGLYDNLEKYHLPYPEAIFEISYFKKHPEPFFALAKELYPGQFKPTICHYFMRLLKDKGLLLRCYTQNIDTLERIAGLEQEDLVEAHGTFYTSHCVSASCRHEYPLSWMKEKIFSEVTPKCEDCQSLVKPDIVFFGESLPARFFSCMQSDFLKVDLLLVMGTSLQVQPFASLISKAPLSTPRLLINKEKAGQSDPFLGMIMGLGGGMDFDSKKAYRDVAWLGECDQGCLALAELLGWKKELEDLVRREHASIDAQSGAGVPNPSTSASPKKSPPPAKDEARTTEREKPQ

[3] = molecular target: T3, NAD-dependent protein deacetylase sirtuin-3, mitochondrial (Homo sapiens) (UniProt Q9NTG7); experiment: Binding affinity to SIRT3 (unknown origin) assessed as increase in fluorescence intensity at 2.5 uM measured at 5 mins interval for 1 hr in presence of NAD+ by fluorometric method relative to control; procedure, shortened: as §1
T3 sequence (whole entry): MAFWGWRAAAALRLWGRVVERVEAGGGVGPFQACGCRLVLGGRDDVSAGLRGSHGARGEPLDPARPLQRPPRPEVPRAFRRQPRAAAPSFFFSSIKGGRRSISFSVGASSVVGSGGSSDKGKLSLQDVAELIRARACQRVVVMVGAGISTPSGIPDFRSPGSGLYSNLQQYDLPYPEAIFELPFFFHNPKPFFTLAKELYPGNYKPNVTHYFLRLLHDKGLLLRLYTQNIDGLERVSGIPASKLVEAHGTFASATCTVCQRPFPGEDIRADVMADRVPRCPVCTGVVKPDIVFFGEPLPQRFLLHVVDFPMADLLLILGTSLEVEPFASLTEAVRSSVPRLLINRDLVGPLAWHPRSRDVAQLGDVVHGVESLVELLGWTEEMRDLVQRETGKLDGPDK

[4] = molecular target: T4, NAD-dependent protein lipoamidase sirtuin-4, mitochondrial (Homo sapiens) (UniProt Q9Y6E7); experiment: Binding affinity to SIRT4 (unknown origin) assessed as increase in fluorescence intensity at 2.5 uM measured at 5 mins interval for 1 hr in presence of NAD+ by fluorometric method relative to control; procedure, shortened: as §1
T4 sequence (whole entry): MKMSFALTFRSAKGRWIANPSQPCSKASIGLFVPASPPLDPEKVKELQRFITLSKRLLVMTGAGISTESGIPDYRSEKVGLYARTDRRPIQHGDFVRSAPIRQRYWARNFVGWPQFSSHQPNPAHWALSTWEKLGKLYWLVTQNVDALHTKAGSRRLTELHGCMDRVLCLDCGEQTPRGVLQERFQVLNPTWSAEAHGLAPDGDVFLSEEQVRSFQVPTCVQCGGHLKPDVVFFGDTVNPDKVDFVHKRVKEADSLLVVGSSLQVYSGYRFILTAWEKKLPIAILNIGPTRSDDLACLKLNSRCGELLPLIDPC

[5] = molecular target: NAD-dependent protein deacylase sirtuin-5, mitochondrial (Homo sapiens) (UniProt Q9NXA8); experiment: Binding affinity to SIRT5 (unknown origin) assessed as increase in fluorescence intensity at 2.5 uM measured at 5 mins interval for 1 hr in presence of NAD+ by fluorometric method relative to control; procedure, shortened: as §1
[6] = molecular target: NAD-dependent protein deacylase sirtuin-6 (Homo sapiens) (UniProt Q8N6T7); experiment: Binding affinity to SIRT6 (unknown origin) assessed as increase in fluorescence intensity at 2.5 uM measured at 5 mins interval for 1 hr in presence of NAD+ by fluorometric method relative to control; procedure, shortened: as §1
[7] = molecular target: T5, NAD-dependent protein deacetylase sirtuin-7 (Homo sapiens) (UniProt Q9NRC8); experiment: Binding affinity to SIRT7 (unknown origin) assessed as increase in fluorescence intensity at 2.5 uM measured at 5 mins interval for 1 hr in presence of NAD+ by fluorometric method relative to control; procedure, shortened: as §1
T5 sequence (whole entry): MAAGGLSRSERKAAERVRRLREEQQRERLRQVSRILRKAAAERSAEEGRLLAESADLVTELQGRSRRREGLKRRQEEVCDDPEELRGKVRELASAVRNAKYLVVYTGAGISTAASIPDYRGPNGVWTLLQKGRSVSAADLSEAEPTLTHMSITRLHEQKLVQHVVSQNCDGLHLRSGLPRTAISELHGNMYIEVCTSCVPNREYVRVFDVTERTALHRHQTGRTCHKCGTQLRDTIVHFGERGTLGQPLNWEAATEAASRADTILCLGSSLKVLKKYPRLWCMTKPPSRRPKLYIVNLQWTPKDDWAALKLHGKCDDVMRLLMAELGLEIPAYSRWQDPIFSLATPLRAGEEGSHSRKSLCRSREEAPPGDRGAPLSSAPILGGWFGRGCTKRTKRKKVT

NAD-dependent protein deacylase sirtuin-5, mitochondrial (Homo sapiens), sequence (Q9NXA8 37-310 limits assumed): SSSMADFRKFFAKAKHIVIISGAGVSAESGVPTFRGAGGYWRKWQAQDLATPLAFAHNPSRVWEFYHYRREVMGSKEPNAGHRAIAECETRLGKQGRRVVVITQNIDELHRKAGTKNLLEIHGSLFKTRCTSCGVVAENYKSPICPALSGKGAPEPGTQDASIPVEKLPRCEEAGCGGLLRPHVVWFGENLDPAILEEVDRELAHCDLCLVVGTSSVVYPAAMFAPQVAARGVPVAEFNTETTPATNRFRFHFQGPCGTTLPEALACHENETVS
NAD-dependent protein deacylase sirtuin-6 (Homo sapiens), sequence (Q8N6T7 whole entry): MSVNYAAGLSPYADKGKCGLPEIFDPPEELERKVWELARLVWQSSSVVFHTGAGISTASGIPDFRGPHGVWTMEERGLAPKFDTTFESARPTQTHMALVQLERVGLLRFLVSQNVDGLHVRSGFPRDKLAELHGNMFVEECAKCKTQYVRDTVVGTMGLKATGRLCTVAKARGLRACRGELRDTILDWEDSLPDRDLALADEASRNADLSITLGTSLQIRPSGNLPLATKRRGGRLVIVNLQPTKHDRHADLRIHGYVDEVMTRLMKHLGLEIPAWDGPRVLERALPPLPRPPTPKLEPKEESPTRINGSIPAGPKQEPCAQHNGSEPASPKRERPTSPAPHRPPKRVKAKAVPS

Structure (SMILES)	fold change (FC) [1]	fold change (FC) [2]	fold change (FC) [3]	fold change (FC) [4]	fold change (FC) [5]	fold change (FC) [6]	fold change (FC) [7]
CN(CCC(=O)NCCCC[C@H](NC(=O)[C@H](Cc1ccccc1)NC(=O)[C@H](CO)NC(=O)[C@H](CCCCN)NC(=O)[C@H](CCCCN)NC(=O)[C@H]1CC[C@H](NC(=S)Nc2ccc(-c3c4ccc(=O)cc-4oc4cc(O)ccc34)c(C(=O)O)c2)CC1)C(=O)N[C@@H](CCC(=O)O)C(=O)N[C@@H](CCCNC(=N)N)C(=O)N[C@@H](CO)C(=O)N[C@@H](CO)C(N)=O)c1ccc(/N=N/c2ccc([N+](=O)[O-])cc2)cc1 (X1-[Achc(trans-4)]KKSFK(X2)ERSS-NH2)	8.86	5.64	26.2	1.2	1.05	3.36	0.99
C[C@H](NC(=O)CNC(=O)CNC(=O)[C@H](CCCCN)NC(=O)[C@H]1CC[C@H](NC(=S)Nc2ccc(-c3c4ccc(=O)cc-4oc4cc(O)ccc34)c(C(=O)O)c2)CC1)C(=O)N[C@@H](CCCCNC(=O)CCN(C)c1ccc(/N=N/c2ccc([N+](=O)[O-])cc2)cc1)C(=O)N[C@@H](CCCNC(=N)N)C(=O)N[C@@H](Cc1c[nH]cn1)C(=O)N[C@@H](CCCNC(=N)N)C(=O)N[C@@H](CCCCN)C(N)=O	14.7	10.3	–	1.04	1.07	2.55	1.09
CC(=O)N[C@@H](CCC(N)=O)C(=O)N[C@H](C(=O)N[C@@H](C)C(=O)N[C@@H](CCCNC(=N)N)C(=O)N[C@@H](CCCCNC(=O)CCc1ccc(/N=N/c2ccc(N(C)C)cc2)cc1)C(=O)N[C@@H](CO)C(=O)N[C@H](C(=O)NCC(=O)NCC(=O)NCCCNC(=S)Nc1ccc(-c2c3ccc(=O)cc-3oc3cc(O)ccc23)c(C(=O)O)c1)[C@@H](C)O)[C@@H](C)O	13.8	5.89	–	1.03	1.08	3.6	1.04
CC[C@H](C)[C@H](NC(=O)[C@H](CCCNC(=N)N)NC(=O)[C@H](Cc1ccccc1)NC(=O)[C@H](CC(N)=O)NC(=O)[C@H]1CC[C@H](NC(=S)Nc2ccc(-c3c4ccc(=O)cc-4oc4cc(O)ccc34)c(C(=O)O)c2)CC1)C(=O)N[C@@H](CCCCNC(=O)CCc1ccc(/N=N/c2ccc(N(C)C)cc2)cc1)C(=O)N[C@@H](CCCNC(=N)N)C(=O)N[C@@H](Cc1ccc(O)cc1)C(=O)N[C@@H](CO)C(=O)N[C@@H](CC(N)=O)C(N)=O (X1-[Achc(trans-4)]NFRIK(X3)RYSN-NH2)	4.79	1.85	1.92	1.14	1.11	1.07	1.04
C[C@H](NC(=O)CNC(=O)CNC(=O)[C@H](CCCCN)NC(=O)[C@H]1CC[C@H](NC(=S)Nc2ccc(-c3c4ccc(=O)cc-4oc4cc(O)ccc34)c(C(=O)O)c2)CC1)C(=O)N[C@@H](CCCCNC(=O)CCc1ccc(/N=N/c2ccc(N(C)C)cc2)cc1)C(=O)N[C@@H](CCCNC(=N)N)C(=O)N[C@@H](Cc1c[nH]cn1)C(=O)N[C@@H](CCCNC(=N)N)C(=O)N[C@@H](CCCCN)C(N)=O	12	5.45	–	0.93	1.07	1.33	1.03
CC[C@H](C)[C@H](NC(=O)[C@H](CCCNC(=N)N)NC(=O)[C@H](Cc1ccc(O)cc1)NC(=O)[C@H](CC(=O)O)NC(=O)[C@H]1CC[C@H](NC(=S)Nc2ccc(-c3c4ccc(=O)cc-4oc4cc(O)ccc34)c(C(=O)O)c2)CC1)C(=O)N[C@@H](CCCCNC(=O)CCc1ccc(/N=N/c2ccc(N(C)C)cc2)cc1)C(=O)N[C@@H](CCCNC(=N)N)C(=O)N[C@@H](Cc1ccc(O)cc1)C(=O)N[C@@H](Cc1c[nH]cn1)C(=O)N[C@H](C(N)=O)[C@@H](C)O (X1-[Achc(trans-4)]DYRIK(X3)RYHT-NH2)	4.76	1.92	1.96	1.11	1.09	1.05	1.01
C[C@H](NC(=O)[C@@H](NC(=O)[C@H](CCC(N)=O)NC(=O)[C@H]1CC[C@H](NC(=S)Nc2ccc(-c3c4ccc(=O)cc-4oc4cc(O)ccc34)c(C(=O)O)c2)CC1)[C@@H](C)O)C(=O)N[C@@H](CCCNC(=N)N)C(=O)N[C@@H](CCCCNC(=O)CCN(C)c1ccc(/N=N/c2ccc([N+](=O)[O-])cc2)cc1)C(=O)N[C@@H](CO)C(=O)N[C@H](C(=O)NCC(=O)NCC(=O)O)[C@@H](C)O	6.06	4.06	–	1.2	1.07	9.38	1.04
C[C@H](NC(=O)[C@@H]1CCCN1C(=O)[C@H](C)NC(=O)[C@H]1CC[C@H](NC(=S)Nc2ccc(-c3c4ccc(=O)cc-4oc4cc(O)ccc34)c(C(=O)O)c2)CC1)C(=O)N1CCC[C@H]1C(=O)N[C@@H](CCCCNC(=O)CCN(C)c1ccc(/N=N/c2ccc([N+](=O)[O-])cc2)cc1)C(=O)N[C@@H](CCCCN)C(=O)NCC(=O)N[C@@H](CO)C(=O)N[C@@H](CCCCN)C(N)=O (X1-[Achc(trans-4)]APAPK(X2)KGSK-NH2)	5	3.83	12.3	1.18	0.99	3.51	1.01
